# What was measured:
# Format in all cases: functional
# L1210 [1] = assay: Anti tumor activity against L1210 leukemia in tissue culture and the molar concentration required to reduce the number of L1210 cells; settings: Mus musculus, L1210, read-out: ID50
# Procedure, shortened: (§1)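 L1210 leukemia cells in tissue culture were incubated with the test drug for 2 days and the cell number was then assessed. ID50 is the molar drug concentration that reduces the number of L1210 cells by 50%.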
# Mus musculus [2] = assay: Antimalarial activity against Plasmodium berghei strain in mice (Mus musculus) by parentral route and change in mean survival time in days was determined at 80 mg/kg subcutaneous dose
# Procedure, shortened: (§2)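 Normal drug-sensitive P. berghei strain in mice. Test agents dissolved or suspended in peanut oil and given as a single sc dose 72 h postinfection, five mice per dose group. ΔMST = mean survival time of treated mice minus that of controls (days). 60-day survivors are excluded from the treated mean and scored as cured. Minimum active response is a 100% increase in MSTT.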
# Mus musculus [3] = assay: Antimalarial activity against Plasmodium berghei strain in mice (Mus musculus) by parentral route and change in mean survival time in days was determined at 320 mg/kg subcutaneous dose; procedure, shortened: as §2
# Mus musculus [4] = assay: Antimalarial activity against Plasmodium berghei strain in mice (Mus musculus) by parentral route and change in mean survival time in days was determined at 160 mg/kg subcutaneous dose; procedure, shortened: as §2
# Mus musculus [5] = assay: Antimalarial activity against Plasmodium berghei strain in mice (Mus musculus) by parentral route and change in mean survival time in days was determined at 40 mg/kg subcutaneous dose; procedure, shortened: as §2
# Mus musculus [6] = assay: Antimalarial activity against Plasmodium berghei strain in mice (Mus musculus) by parentral route and change in mean survival time in days was determined at 640 mg/kg subcutaneous dose; procedure, shortened: as §2
# L1210 [7] = assay: Anti tumor activity against L1210 leukemia in tissue culture and the molar concentration required to reduce the number of L1210 cells by 50% was determined.; settings: Mus musculus, L1210, read-out: ID50; procedure, shortened: as §1
SMILES,IC50 (L1210 [1]) [µM],Delta MST (Mus musculus [2]) [days],Delta MST (Mus musculus [3]) [days],Delta MST (Mus musculus [4]) [days],Delta MST (Mus musculus [5]) [days],Delta MST (Mus musculus [6]) [days],IC50 (L1210 [7]) [µM]
Nc1nc(N)c2cc(S(=O)(=O)c3ccc4ccccc4c3)ccc2n1,0.11,–,–,–,–,–,–
CONc1nc(N)nc2ccc(S(=O)(=O)c3ccc4ccccc4c3)cc12,–,5.7,12.7,9.1,3.9,–,–
NNc1nc(N)nc2ccc(Sc3cccc(C(F)(F)F)c3)cc12,–,3.1,11.9,6.9,0.5,15.7,–
Nc1nc(NO)c2cc(S(=O)(=O)c3ccc4ccccc4c3)ccc2n1,–,8.9,14.1,11.1,6.1,15.3,–
NNc1nc(N)nc2ccc(S(=O)(=O)c3ccc4ccccc4c3)cc12,–,1.3,3.5,2.3,0.5,4.5,–
CONc1nc(N)nc2ccc(Sc3cccc(C(F)(F)F)c3)cc12,–,6.9,–,9.7,5.7,–,24
CN(N)c1nc(N)nc2ccc(S(=O)(=O)c3ccc4ccccc4c3)cc12,–,2.3,7.1,4.3,0.5,10.7,–
ONc1nc(NO)c2cc(Sc3cccc(C(F)(F)F)c3)ccc2n1,–,3.1,10.7,9.7,1.7,–,–
CN(N)c1nc(N)nc2ccc(Sc3cccc(C(F)(F)F)c3)cc12,–,8.9,–,12.3,5.7,–,–
Nc1nc(NO)c2cc(Sc3cccc(C(F)(F)F)c3)ccc2n1,–,5.1,10.3,8.1,3.5,–,–
O=S(=O)(c1ccc2ccccc2c1)c1ccc2nc(NO)nc(NO)c2c1,–,3.3,8.1,5.9,1.1,10.7,–

# From ChEMBL document CHEMBL1123553, “Synthesis and antimalarial and antitumor effects of 2-amino-4-(hydrazino and hydroxyamino)-6-[(aryl)thio]quinazolines” (1987)
